Experimental data taken from ChEMBL document CHEMBL4665720, “Bioisosteric substitution of adamantane with bicyclic lipophilic groups improves water solubility of human soluble epoxide hydrolase inhibitors” (Bioorg Med Chem Lett, 2020).
Converted amounts (≈) assume the structure as drawn.

What was measured:
[1] = Solubility of the compound in 0.1 M sodium phosphate buffer at pH 7.4; format: physicochemical
In short: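 Measured in 0.1 M sodium phosphate buffer, pH 7.4, with 1% DMSO present.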

[2] = target: T1, Bifunctional epoxide hydrolase 2 (Homo sapiens, UniProt P34913); experiment: Inhibition of human soluble epoxide hydrolase by kinetic fluorescent assay
T1 sequence (P34913 whole entry): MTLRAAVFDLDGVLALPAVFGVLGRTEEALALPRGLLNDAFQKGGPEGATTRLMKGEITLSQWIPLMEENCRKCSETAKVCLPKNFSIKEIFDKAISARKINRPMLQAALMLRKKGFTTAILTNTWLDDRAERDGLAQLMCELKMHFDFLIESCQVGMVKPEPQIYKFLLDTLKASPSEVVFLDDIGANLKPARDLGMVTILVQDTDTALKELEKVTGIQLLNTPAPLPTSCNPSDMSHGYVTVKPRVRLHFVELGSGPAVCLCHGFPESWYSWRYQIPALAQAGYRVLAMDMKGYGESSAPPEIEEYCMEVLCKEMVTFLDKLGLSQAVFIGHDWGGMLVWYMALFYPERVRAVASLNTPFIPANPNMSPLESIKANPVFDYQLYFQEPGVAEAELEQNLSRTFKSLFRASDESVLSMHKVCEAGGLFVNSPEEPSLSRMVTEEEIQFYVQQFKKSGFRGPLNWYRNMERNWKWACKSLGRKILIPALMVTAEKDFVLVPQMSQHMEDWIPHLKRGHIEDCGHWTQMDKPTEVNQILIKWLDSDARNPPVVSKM
In short: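 Human sEH enzyme, kinetic fluorescence read-out; each value is the mean of three separate experiments.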

Row | SMILES | solubility ([1]; buffer) [µM] | IC50 [2] [nM] | solubility ([1]; sodium phosphate buffer, read-out: solubility) [µM]
1 | CC1(C)[C@@H]2CC[C@@]1(C)C(NC(=O)Nc1ccccc1F)C2 (mixture of isomers) | 225 | 50.6 | 
2 | CC1(C)C2CCC1(C)C(NC(=O)NCCCCCCCCNC(=O)NC1CC3CCC1(C)C3(C)C)C2 (stereo not given) | 10 (≈ 5.03 µg/mL) | 0.4 | 
3 | O=C(NCc1ccco1)Nc1ccccc1F | 425 (≈ 99.5 µg/mL) | 635 | 
4 | CCOC(=O)CNC(=O)NC1CC2CCC1(C)C2(C)C (stereo not given) | > 2000 | 2170 | 
5 | CC1(C)C2CCC1(C)C(NC(=O)NCCCCNC(=O)NC1CC3CCC1(C)C3(C)C)C2 (stereo not given) | 10 (≈ 4.47 µg/mL) | 2.3 | 
6 | O=C(NCCCCNC(=O)NC1CC2C=CC1C2)NC1CC2C=CC1C2 (stereo not given) |  | 21 | 
7 | O=C(NCCCCNC(=O)NCc1ccco1)NCc1ccco1 | 225 (≈ 75.2 µg/mL) | 1800 | 
8 | O=C(NCCCCNC(=O)NC1CC2CCC1C2)NC1CC2CCC1C2 (stereo not given) | 75 (≈ 27.2 µg/mL) | 11.8 | 
9 | O=C(NCCCCCCCCCCNC(=O)NC1CC2C=CC1C2)NC1CC2C=CC1C2 (stereo not given) |  | 0.4 | 
10 | CC1(C)C2CCC1(C)C(NC(=O)Nc1ccccc1F)C2 (stereo not given) | 225 (≈ 65.3 µg/mL) | 14.4 | 
11 | CC1(C)C2CCC1(C)C(NC(=O)Nc1ccc(OC(F)(F)F)cc1)C2 (stereo not given) |  | 2.5 | 
12 | O=C(NCCCCCCCCNC(=O)NCc1ccco1)NCc1ccco1 | 50 (≈ 19.5 µg/mL) |  | 
13 | CCCCCCCCNC(=O)NC1CC2CCC1(C)C2(C)C (stereo not given) | 125 (≈ 38.6 µg/mL) | 6.5 | 
14 | O=C(NCCCCCCNC(=O)NCc1ccco1)NCc1ccco1 | 100 (≈ 36.2 µg/mL) | 86.3 | 
15 | O=C(NCC12CC3CC(CC(C3)C1)C2)NC1CC2C=CC1C2 (stereo not given) |  | 0.7 | 
16 | O=C(NC1CC2C=CC1C2)NC1C2CC3CC(C2)CC1C3 (stereo not given) |  | 0.9 | 
17 | O=C(NC1CC2C=CC1C2)N[C@H]1CC[C@H](Oc2ccc(C(=O)O)cc2)CC1 (stereo not given in full) | 350 (≈ 130 µg/mL) | 1.5 | 
18 | CC12CCC(NC(=O)N[C@H]3CC[C@H](Oc4ccc(C(=O)O)cc4)CC3)(OC1=O)C2(C)C (stereo not given in full) | 300 (≈ 129 µg/mL) | 35.3 | 
19 | CC1(C)[C@H]2CC[C@]1(C)C(NC(=O)Nc1ccccc1F)C2 (mixture of isomers) |  | 3.7 | 
20 | O=C(NCCCCCCCCNC(=O)NC1CC2CCC1C2)NC1CC2CCC1C2 (stereo not given) |  | 0.4 | 
21 | CCOC(=O)CNC(=O)NC1CC2CCC1C2 (stereo not given) | > 2000 | 1580 | 
22 | O=C(NCc1ccco1)NCC12CC3CC(CC(C3)C1)C2 | 300 (≈ 86.5 µg/mL) | 44.8 | 
23 | O=C(Nc1ccc(OC(F)(F)F)cc1)N[C@H]1CC[C@H](Oc2ccc(C(=O)O)cc2)CC1 |  |  | 5 (≈ 2.19 µg/mL)
24 | O=C(Nc1ccc(OC(F)(F)F)cc1)NC1CC2CCC1C2 (stereo not given) |  | 0.4 | 
25 | O=C(Nc1ccccc1F)NC1CC2CCC1C2 (stereo not given) | 325 (≈ 80.7 µg/mL) | 6.8 | 
